Test [1] in a line: Antioxidant activity at 1 to 1000 ug/ml incubated for 90 mins by FRAP assay. The format is functional.
Test [2] concerns A-375. Kind of test: Induction of GSH depletion in human A375 cells by fluorimetry. Format: functional, cell-based.
Test [3] concerns A-375. Kind of test: Induction of apoptosis in human A375 cells assessed as cytochrome-c release after 6 to 8 hrs by Raman spectral imaging analysis. The format is functional, cell-based.
In test [4] the test system is A-375. Kind of test: Induction of DNA fragmentation in human A375 cells after 3 hrs by chemometec-DNA fragmentation assay relative to control. The format is functional, cell-based.
The subject of test [5] is A-375. The experiment in a line: Antimetastatic activity in human A375 cells assessed as reduction in cell invasion at 10 nM by crystal violet staining based transwell chamber assay. The format is functional. In outline:
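Invasion was measured in a transwell chamber, with cells moving across Matrigel toward the lower chamber. Invaded cells were imaged and quantified against untreated control.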

Another test relates to A549. The experiment in a line: Induction of cell cycle arrest in human A549 cells assessed as accumulation at S phase at 10 nM by propodium iodide staining based flow cytometric analysis (reference value: 25%). Format: functional. In outline:
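DNA was stained with propidium iodide and analysed by flow cytometry. Histograms give the fraction of cells in G0/G1, S and G2/M phases.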
Background: Flow cytometry measures light scatter and fluorescence of single cells or particles in a stream.

One compound from ChEMBL document CHEMBL4334468, “Exploring Mitochondria-Mediated Intrinsic Apoptosis by New Phytochemical Entities: An Explicit Observation of Cytochrome c Dynamics on Lung and Melanoma Cancer Cells” (J Med Chem, 2019) can be followed below.

Activity calls are given as the source filed them. The rule behind the calls is not given here.

In the case of `COc1cc(C2Oc3cc(-c4cc(=O)c5c(O)cc(O)cc5o4)ccc3OC2/C=C2\C(=O)ON=C2c2ccc(Cl)cc2)ccc1O` (stereo unspecified), the outcome in test [1] was inactive. Also, the result in the test with A-375 [2], in the test on A-375 [3], with A-375 [4] and in the test with A-375 [5] was Active. For the same compound, in the test on A549, the Activity stood at 40%.
